Measured values gathered from unrelated publications.
Lines come from different studies, so protocols differ.
CDK17: Cyclin-dependent kinase 17 (CDK17, Homo sapiens, UniProt Q00537)

SMILES | target | assay | conditions | quantity | value
CCN1CCC2(CC1)NC(=O)c1c(c3ccc(Cl)c(Cl)c3n1C)C2C#N (racemic) | CDK17 | thermal stability, DSF | 10 µM | ΔTm | 0 °C
Nc1ncnc2occ(-c3ccc(NC(=O)Nc4cc(C(F)(F)F)ccc4F)cc3)c12 | CDK17 | cell-free assay, inhibitor | 20 µM | remaining signal | 0.4%
CCCCNc1ncc2c(-c3ccc(F)cc3)nn(C[C@H]3CC[C@H](N)CC3)c2n1 | CDK17 | target engagement in cells, inhibitor, chemoproteomics | 20 mM | inhibition | 41.7%
COc1ccc2cc(OCC3(C(=O)O)CN(C(=O)c4ccc(F)cc4)C3)ccc2c1 | CDK17 | cell-free assay, competition with immobilised ligand | 1 µM | remaining binding | 100%
O=C(Nc1cnn(-c2csc(C(=O)NC3COC3)c2)c1)Nc1c(F)cccc1Cl | Cyclin-dependent kinase 17, with cyclin Y (CDK17, Homo sapiens, UniProt Q00537) | enzyme activity, inhibitor | 5 µM | remaining activity | 96%
CCC1(CC)NC(=O)c2c(c3ccc(Cl)c(Cl)c3n2C)C1C#N (stereo not drawn) | CDK17 | thermal stability, DSF | 10 µM | ΔTm | 0.7 °C
C[C@@H](c1cccc(C#N)c1)n1cc(Cl)cc(C(N)=O)c1=N | CDK17 | cell-free assay, competition with immobilised ligand | 1 µM | remaining binding | 84%
Cn1c2c(Cl)c(Cl)ccc2c2cc(N)[nH]c(=O)c21 | CDK17 | thermal stability, DSF | 10 µM | ΔTm | 0.6 °C
C[C@@H]1CCN(c2nccc(-c3cnn4ncccc34)n2)C1 | CDK17 | binding | 1 µM | remaining binding | 100%
O=C(Nc1cnc(Oc2ccc(F)cc2)nc1)N1CCc2ncccc2[C@@H]1c1ccc(F)cc1 | CDK17 | cell-free assay, competition with immobilised ligand | 1 µM | remaining binding | 97%
Cn1c2c(c3ccccc31)C(C#N)C(C)(C)NC2=O (stereo not drawn) | CDK17 | thermal stability, DSF | 10 µM | ΔTm | 0 °C
Cc1ccc(C(=O)Nc2ccc(CN3CCN(C)CC3)c(C(F)(F)F)c2)cc1C#Cc1cnc2cccnn12 | CDK17 | enzyme activity, inhibitor | 23.5 nM | remaining activity | 7.6%
